# Results published in ChEMBL document CHEMBL1157589, “Antifungal 3,5-disubstituted furanones: From 5-acyloxymethyl to 5-alkylidene derivatives” (Bioorg Med Chem, 2010).
# Assays:
# [1] = test system: Candida tropicalis; assay: Antifungal activity against Candida tropicalis 156 after 48 hrs by microdilution method; type: functional; details: Candida tropicalis, 156, 48 h
# Outline: (§1)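 Yeasts held on Sabouraud dextrose agar. MIC by NCCLS M27-A broth microdilution in RPMI 1640 with L-glutamine, buffered with 0.165 M MOPS to pH 7.0. Compounds in DMSO (≤2% final), twofold dilutions 500–0.48. Final inoculum 5 × 10³ ± 0.2 cfu mL⁻¹. Incubated at 35 °C; absorbance at 540 nm read at 24 and 48 h. MIC is 80% growth inhibition versus control; run twice in duplicate.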
# [2] = test system: Candida albicans; assay: Antifungal activity against Candida albicans ATCC 90028 after 48 hrs by microdilution method; type: functional; details: ATCC 90028, 48 h; outline: as §1
# [3] = test system: HeLa S3; assay: Cytostatic activity against human HeLaS3 cells after 48 hrs by XTT assay
# [4] = test system: Trichosporon beigelii; assay: Antifungal activity against Trichosporon beigelii 1188 after 24 hrs by microdilution method; type: functional; details: Trichosporon beigelii, 1188, 24 h; outline: as §1
# [5] = test system: Aspergillus fumigatus; assay: Antifungal activity against Aspergillus fumigatus 231 after 48 hrs by microdilution method; type: functional; details: Aspergillus fumigatus, 231, 48 h
# Outline: (§2)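 Filamentous strains held on Sabouraud dextrose agar. NCCLS M27-A broth microdilution in RPMI 1640 with L-glutamine and 0.165 M MOPS, pH 7.0. DMSO diluent ≤2% final; twofold dilutions 500–0.48. Inoculum 5 × 10³ ± 0.2 cfu mL⁻¹ final.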
# [6] = test system: Lichtheimia corymbifera; assay: Antifungal activity against Absidia corymbifera 272 after 48 hrs by microdilution method; type: functional; details: Lichtheimia corymbifera, 272, 48 h; outline: as §2
# [7] = test system: CCRF-CEM; assay: Cytostatic activity against human CCRF-CEM cells after 72 hrs by XTT assay; type: functional, cell-based
# Outline: (§3)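 Leukemia cells (L1210 ATCC CCL 219, CCRF-CEM ATCC CCL 119, HL-60 ATCC CCL 240) grown in 24-well plates in RPMI 1640 with fetal calf serum. Growth assessed 72 h after drug addition. Viability measured by XTT spectrophotometric assay; potency given as IC50.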
# [8] = test system: Candida albicans; assay: Antifungal activity against Candida albicans ATCC 90028 after 24 hrs by microdilution method; type: functional; details: ATCC 90028, 24 h; outline: as §1
# [9] = test system: Candida tropicalis; assay: Antifungal activity against Candida tropicalis 156 after 24 hrs by microdilution method; type: functional; details: Candida tropicalis, 156, 24 h; outline: as §1
# [10] = test system: HL-60; assay: Cytostatic activity against human HL60 cells after 72 hrs by XTT assay; type: functional, cell-based; details: hl-60; outline: as §3
# [11] = test system: Clavispora lusitaniae; assay: Antifungal activity against Candida lusitaniae 2446/I after 24 hrs by microdilution method; type: functional; outline: as §1
# [12] = test system: Candida albicans; assay: Antifungal activity against Candida albicans ATCC 44859 after 48 hrs by microdilution method; type: functional; details: ATCC 44859, 48 h; outline: as §1
# [13] = test system: Candida parapsilosis; assay: Antifungal activity against Candida parapsilosis ATCC 22019 after 24 hrs by microdilution method; type: functional; details: Lodderomyces parapsilosis, ATCC 22019, 24 h; outline: as §1
# [14] = test system: Aspergillus fumigatus; assay: Antifungal activity against Aspergillus fumigatus 231 after 24 hrs by microdilution method; type: functional; details: Aspergillus fumigatus, 231, 24 h; outline: as §2
# [15] = test system: Nakaseomyces glabratus; assay: Antifungal activity against Candida glabrata 20/I after 48 hrs by microdilution method; type: functional; outline: as §1
# [16] = test system: Trichophyton mentagrophytes; assay: Antifungal activity against Trichophyton mentagrophytes 445 after 120 hrs by microdilution method; type: functional; details: Trichophyton mentagrophytes, 445, 120 h
# Outline: (§4)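 Dermatophyte held on Sabouraud dextrose agar. M27-A microdilution in MOPS-buffered (0.165 M, pH 7.0) RPMI 1640 with L-glutamine. DMSO ≤2% final; twofold dilutions 500–0.48. Inoculum 5 × 10³ ± 0.2 cfu mL⁻¹ final. Incubated at 35 °C; MIC read visually at 72 and 120 h as 80% inhibition of control growth; determined twice in duplicate.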
# [17] = test system: Pichia kudriavzevii; assay: Antifungal activity against Candida krusei ATCC 6258 after 24 hrs by microdilution method; type: functional; details: ATCC 6258, 24 h; outline: as §1
# [18] = test system: Candida albicans; assay: Antifungal activity against Candida albicans ATCC 44859 after 24 hrs by microdilution method; type: functional; details: ATCC 44859, 24 h; outline: as §1
# [19] = test system: Pichia kudriavzevii; assay: Antifungal activity against Candida krusei E28 after 48 hrs by microdilution method; type: functional; details: E28, 48 h; outline: as §1
# [20] = test system: Candida parapsilosis; assay: Antifungal activity against Candida parapsilosis ATCC 22019 after 48 hrs by microdilution method; type: functional; details: Lodderomyces parapsilosis, ATCC 22019, 48 h; outline: as §1
# [21] = test system: Pichia kudriavzevii; assay: Antifungal activity against Candida krusei ATCC 6258 after 48 hrs by microdilution method; type: functional; details: ATCC 6258, 48 h; outline: as §1
# [22] = test system: Trichosporon beigelii; assay: Antifungal activity against Trichosporon beigelii 1188 after 48 hrs by microdilution method; type: functional; details: Trichosporon beigelii, 1188, 48 h; outline: as §1
# [23] = test system: Trichophyton mentagrophytes; assay: Antifungal activity against Trichophyton mentagrophytes 445 after 72 hrs by microdilution method; type: functional; details: Trichophyton mentagrophytes, 445, 72 h; outline: as §4
# [24] = test system: Lichtheimia corymbifera; assay: Antifungal activity against Absidia corymbifera 272 after 24 hrs by microdilution method; type: functional; details: Lichtheimia corymbifera, 272, 24 h; outline: as §2
# [25] = test system: Clavispora lusitaniae; assay: Antifungal activity against Candida lusitaniae 2446/I after 48 hrs by microdilution method; type: functional; outline: as §1
# [26] = test system: L1210; assay: Cytostatic activity against mouse L1210 cells after 72 hrs by XTT assay; type: functional, cell-based; outline: as §3
# [27] = test system: Nakaseomyces glabratus; assay: Antifungal activity against Candida glabrata 20/I after 24 hrs by microdilution method; type: functional; outline: as §1
# [28] = test system: Pichia kudriavzevii; assay: Antifungal activity against Candida krusei E28 after 24 hrs by microdilution method; type: functional; details: E28, 24 h; outline: as §1
# [29] = Homo sapiens, HeLa S3, 48 h, read-out: IC50
# [30] = Homo sapiens, CCRF-CEM, 72 h, read-out: IC50
Structure (SMILES),MIC80 [1] [µM],MIC80 [2] [µM],MIC80 [4] [µM],MIC80 [5] [µM],MIC80 [6] [µM],MIC80 [8] [µM],MIC80 [9] [µM],IC50 [10],MIC80 [11] [µM],MIC80 [12] [µM],MIC80 [13] [µM],MIC80 [14] [µM],MIC80 [15] [µM],MIC80 [16] [µM],MIC80 [17] [µM],MIC80 [18] [µM],MIC80 [19] [µM],MIC80 [20] [µM],MIC80 [21] [µM],MIC80 [22] [µM],other results
O=C1OC(COc2cccc(C(=O)O)c2)C=C1c1ccc(Br)cc1 (centres undefined),7.81,15.6,15.6,7.81,62.5,3.9,7.81,Not Active,7.81,1.95,15.6,1.95,1.95,1.95,15.6,0.97,15.6,15.6,15.6,15.6,"IC50 [3, 29]: 1.44 µM; IC50 [7, 30]: 1.64 µM; MIC80 [23]: 0.97 µM; MIC80 [24]: 62.5 µM; MIC80 [25]: 7.81 µM; IC50 ([26]; Mus musculus, L1210, 72 h, read-out: IC50): 7.42 µM; MIC80 [27]: 1.95 µM; MIC80 [28]: 15.6 µM"
CC(=O)OC/C=C1/C=C(c2ccc(Br)cc2)C(=O)O1,125,62.5,31.2,31.2,31.2,31.2,31.2,Not Active,62.5,31.2,31.2,15.6,62.5,15.6,7.81,7.81,62.5,62.5,62.5,31.2,"IC50 [3, 29]: 4.18 µM; IC50 [7, 30]: 4.32 µM; MIC80 [23]: 7.81 µM; MIC80 [24]: 31.2 µM; MIC80 [25]: 125 µM; IC50 ([26]; l1210): Not Active; MIC80 [27]: 31.2 µM; MIC80 [28]: 62.5 µM"
O=C1O/C(=C\COC(=O)c2ccccc2)C=C1c1ccc(Br)cc1,> 500,> 500,> 500,> 500,> 500,> 500,> 500,Not Active,> 500,> 500,> 500,> 500,> 500,> 500,> 500,> 500,> 500,> 500,> 500,> 500,IC50 ([3]; hela s3): Not Active; IC50 ([7]; ccrf-cem): Not Active; MIC80 [23]: > 500 µM; MIC80 [24]: > 500 µM; MIC80 [25]: > 500 µM; IC50 ([26]; l1210): Not Active; MIC80 [27]: > 500 µM; MIC80 [28]: > 500 µM
